PubChem BioAssay AID652236 (Johns Hopkins Ion Channel Center, 2013)
Out of some 2,300 compounds screened, fewer than 10 were called active.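 How the source made its calls: active means duplicate-mean ratio percent above the mean of iodide-only control wells, which defines zero, plus 5 of their SD; inactive means the rest.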 These entries were drawn from the full list.

Target: Chloride channel protein 1 (Rattus norvegicus) (UniProt P35524)
Test: blockers of rat ClC-1 channel – cell-based, voltage-dependent ClC-1, selectivity assay for TMEM16A inhibitor project (AID 652236);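 further: higher percent means stronger block of ClC-1 iodide influx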
Details: CHO ClC-1-YFP, iodide influx fluorescence quench; at 10 µM; iodide control reads 0, buffer control 100
Summary of the method: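 Test system: ClC-1 CHO cells with mutant YFP H148Q/I152L; probe or stimulus: iodide trigger solution, 138 mM as 4x stock; incubation: compound 20 min, RT; measured by: YFP fluorescence quench kinetics; benchmarks: buffer, iodide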

Chloride channel protein 1 (Rattus norvegicus), sequence (P35524 whole entry, looked up): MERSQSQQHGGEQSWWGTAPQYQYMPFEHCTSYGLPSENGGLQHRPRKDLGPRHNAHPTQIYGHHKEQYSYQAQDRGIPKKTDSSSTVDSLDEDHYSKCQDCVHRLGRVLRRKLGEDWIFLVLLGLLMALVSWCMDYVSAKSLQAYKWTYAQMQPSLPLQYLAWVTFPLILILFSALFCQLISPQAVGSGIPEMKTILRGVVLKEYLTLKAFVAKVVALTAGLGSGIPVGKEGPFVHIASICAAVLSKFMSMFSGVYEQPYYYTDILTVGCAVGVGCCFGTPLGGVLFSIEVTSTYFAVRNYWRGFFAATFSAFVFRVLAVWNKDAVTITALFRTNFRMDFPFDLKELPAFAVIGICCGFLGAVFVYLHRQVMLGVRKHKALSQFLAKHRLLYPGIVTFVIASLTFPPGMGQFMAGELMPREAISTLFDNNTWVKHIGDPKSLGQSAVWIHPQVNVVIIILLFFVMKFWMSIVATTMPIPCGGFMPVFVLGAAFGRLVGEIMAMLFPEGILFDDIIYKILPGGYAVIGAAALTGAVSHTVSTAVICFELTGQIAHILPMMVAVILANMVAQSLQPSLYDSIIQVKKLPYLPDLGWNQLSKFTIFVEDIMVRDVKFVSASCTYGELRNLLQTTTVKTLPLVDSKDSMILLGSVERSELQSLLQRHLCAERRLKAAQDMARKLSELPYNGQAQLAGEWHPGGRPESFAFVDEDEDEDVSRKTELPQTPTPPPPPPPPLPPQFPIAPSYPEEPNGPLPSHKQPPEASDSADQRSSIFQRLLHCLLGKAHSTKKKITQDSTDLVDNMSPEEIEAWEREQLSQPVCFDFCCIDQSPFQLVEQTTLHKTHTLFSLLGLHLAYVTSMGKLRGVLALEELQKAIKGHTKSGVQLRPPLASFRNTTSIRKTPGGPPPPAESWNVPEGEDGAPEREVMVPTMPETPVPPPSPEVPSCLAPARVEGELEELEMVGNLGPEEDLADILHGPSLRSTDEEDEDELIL

Ratio percent, inactive:
S=C(NCC1CCCO1)N1CCN(c2ccc(Cl)c(Cl)c2)CC1 (stereo unspecified) -16.5%, COc1ccc(Cl)cc1NC(=O)CCS(=O)(=O)c1cc2c(cc1C)NC(=O)CO2 -11%, CCc1cc2c(N3CCN(c4nnc(CC)s4)CC3)ncnc2s1 -5%, Cc1cccc(-n2c(SCC(N)=O)nc3c(c2=O)C2(CCCCC2)Cc2ccccc2-3)c1 -9.5%, Cc1ccc(-c2csc(-c3c[nH]c4ccccc34)n2)cc1 -9.5%, CCCCCc1ccc(-c2ccc(C(=O)O)cc2)nc1 -6%, Cn1c(=O)n(C)c2cc(S(=O)(=O)N3CCCc4ccccc43)ccc21 -7.5%, O=C(Nc1ccccc1)c1ccccc1NC(=O)C(F)(F)F -15%, Cc1ccc(NC(=O)C(C)c2cccc(C(=O)c3ccccc3)c2)cc1 (stereo unspecified) -13.5%, CSc1cccc(NC(=S)N(C(C)C)C(C)c2ccccn2)c1 (stereo unspecified) -3%, CC(C)(C)C(=O)/C(C#N)=C/c1ccc(O)cc1 -8%, C=C(C)Cn1c(C)cc(C)c(S(=O)(=O)c2ccccc2C)c1=O -6%, CCCOc1ccc(Cc2c(Cl)nc(SC)nc2NC)cc1 -27.5%, CC(NC(=O)c1ccco1)C(=O)Nc1nc(-c2ccccn2)cs1 (stereo unspecified) -2.5%, Cc1ccc2c(c1)N(CC(=O)N1CCCc3ccccc31)C(=O)C(C)O2 (stereo unspecified) -3%, Cn1c(CCN2CCCCCC2)nc2cc(NC(=O)Nc3ccccc3)ccc21 -1.5%, Cc1cc(C)cc(NS(=O)(=O)c2ccc(Oc3ncc(C(F)(F)F)cc3Cl)cc2)c1 -9.5%, CN(c1cccc(NC(=O)c2ccc(CN3CCc4ccccc4C3)cc2)c1)S(C)(=O)=O -8%, COc1ccc(S(=O)(=O)NCCCCOc2ccc(Cl)cc2)cc1 -32.5%, COc1ccc(NC(=O)C2=CC(c3ccc(OC)c(OC)c3)=NS(=O)(=O)N2C)cc1 -3.5%, Cc1ccccc1-n1nnnc1SCCCC(=O)c1ccc(F)cc1 -11%, COc1ccc(-c2nc(CCNC(=O)c3ccc(Br)o3)cs2)cc1 -12%, O=C(CN1CCN(C(=S)NC2CCCC2)CC1)Nc1ccc(Oc2ccccc2)cc1 -15.5%, CCOC(=O)C1CCN(c2ncnc3c2oc2ccc(Br)cc23)CC1 -36.5%, Cc1cc(C=O)c(C)n1-c1ccc(NC2CCCCC2)c([N+](=O)[O-])c1 -10.5%, O=C(O)c1ccc(NC(=O)C2CCCCC2)cc1 -7%
